From ChEMBL document CHEMBL1149777, “Synthesis and anti-platelet activity of novel arylsulfonate--acylhydrazone derivatives, designed as antithrombotic candidates” (2008)

Legend:
[1] = system: Plasma; assay: Antiplatelet activity against citreated rabbit platelet-rich plasma assessed as inhibition of thrombin-induced platelet aggregation at 150 uM by turbidimetric method; assay type: functional; settings: Oryctolagus cuniculus
Outline: (§1)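 PRP stirred at 900 rpm, 37 °C, 1 min; compound 150 µM or DMSO vehicle (0.5% v/v) added 1 min before agonist: ADP 5 µM, collagen 5 µg/mL, thrombin 2 nM or arachidonic acid 100 µM. Aggregation read turbidimetrically (Born method).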

[2] = system: Plasma; assay: Antiplatelet activity against citreated rabbit platelet-rich plasma assessed as thrombin-induced platelet aggregation at 150 uM by turbidimetric method; assay type: functional, Oryctolagus cuniculus; outline: as §1
[3] = system: Plasma; assay: Antiplatelet activity against citreated rabbit platelet-rich plasma assessed as inhibition of arachidonic acid-induced platelet aggregation at 150 uM by turbidimetric method; assay type: functional; settings: Oryctolagus cuniculus; outline: as §1
[4] = system: Plasma; assay: Antiplatelet activity against citreated rabbit platelet-rich plasma assessed as inhibition of ADP-induced platelet aggregation at 150 uM by turbidimetric method; assay type: functional; settings: Oryctolagus cuniculus; outline: as §1
[5] = system: Plasma; assay: Antiplatelet activity against citreated rabbit platelet-rich plasma assessed as ADP-induced platelet aggregation at 150 uM by turbidimetric method; assay type: functional, Oryctolagus cuniculus; outline: as §1
[6] = system: Plasma; assay: Antiplatelet activity against citreated rabbit platelet-rich plasma assessed as inhibition of collagen-induced platelet aggregation at 150 uM by turbidimetric method; assay type: functional; settings: Oryctolagus cuniculus; outline: as §1
[7] = system: Plasma; assay: Antiplatelet activity against citreated rabbit platelet-rich plasma assessed as collagen-induced platelet aggregation at 150 uM by turbidimetric method; assay type: functional, Oryctolagus cuniculus; outline: as §1
[8] = system: Mus musculus; assay: Antithrombotic activity against thrombin-induced pulmonary thromboembolism in mouse model assessed as survival at 100 umol/kg, po after 15 mins; assay type: functional; settings: 0.25 h

Work on `Cc1cc2c(cc1S(=O)(=O)Oc1ccc(C(=O)N/N=C\c3ccc(C(=O)O)cc3)cc1)OCO2` yielded an inhibition at 150 µM [1] of 100%, an Activity [2] of 0% and an inhibition at 150 µM [3] of 90.8%. The inhibition at 150 µM [4] was 0%, the Activity [5] was 100% and the inhibition at 150 µM [6] was 25%. For the same compound, the Activity [7] was 59% and the survival at 100 µmol/kg [8] was 80%.

`Cc1cc2c(cc1S(=O)(=O)Oc1ccccc1C(=O)N/N=C\c1ccc(C(=O)O)cc1)OCO2` gave an inhibition at 150 µM [1] of 80%, an Activity [2] of 11.9% and an inhibition at 150 µM [3] of 0%. For the same compound, the inhibition at 150 µM [4] was 0%, the Activity [5] was 100% and the inhibition at 150 µM [6] was 0%. It also gave an Activity [7] of 100% and a survival at 100 µmol/kg [8] of 80%.

For `Cc1cc2c(cc1S(=O)(=O)Oc1cccc(/C=N/NC(=O)c3ccncc3)c1)OCO2`, the inhibition at 150 µM [1] was 1.3%, the Activity [2] was 58.7% and the inhibition at 150 µM [3] was 94.8%. The inhibition at 150 µM [4] was 22%, the Activity [5] was 63.3% and the inhibition at 150 µM [6] was 100%. It also gave an Activity [7] of 0%.

`Cc1cc2c(cc1S(=O)(=O)Oc1cccc(C(=O)N/N=C\c3ccc(C#N)cc3)c1)OCO2` was tested, and the inhibition at 150 µM [1] was 2%, the Activity [2] was 58.3% and the inhibition at 150 µM [3] was 100%. For the same compound, the inhibition at 150 µM [4] was 32%, the Activity [5] was 54.9% and the inhibition at 150 µM [6] was 100%. For the same compound, the Activity [7] was 0%.

Compound `Cc1cc2c(cc1S(=O)(=O)Oc1cccc(C(=O)N/N=C\c3ccc(C(=O)O)cc3)c1)OCO2` has an inhibition at 150 µM [1] of 95%, an Activity [2] of 2.9% and an inhibition at 150 µM [3] of 0%. It also gave an inhibition at 150 µM [4] of 0%, an Activity [5] of 100% and an inhibition at 150 µM [6] of 0%. The Activity [7] was 100% and the survival at 100 µmol/kg [8] was 53.3%.

With `Cc1cc2c(cc1S(=O)(=O)Oc1cccc(C(=O)N/N=C\c3ccc([N+](=O)[O-])cc3)c1)OCO2` the inhibition at 150 µM [1] was 3%, the Activity [2] was 57.7% and the inhibition at 150 µM [3] was 81.5%. It also gave an inhibition at 150 µM [4] of 0%, an Activity [5] of 100% and an inhibition at 150 µM [6] of 11.5%. For the same compound, the Activity [7] was 69.6%.

With `Cc1cc2c(cc1S(=O)(=O)Oc1cccc(C(=O)N/N=C\c3ccncc3)c1)OCO2` the inhibition at 150 µM [1] was 72.5%, the Activity [2] was 16.4% and the inhibition at 150 µM [3] was 82%. It also gave an inhibition at 150 µM [4] of 0%, an Activity [5] of 100% and an inhibition at 150 µM [6] of 25%. It also gave an Activity [7] of 59% and a survival at 100 µmol/kg [8] of 33.3%.

In the case of `Cc1cc2c(cc1S(=O)(=O)Oc1cccc(C(=O)N/N=C\c3ccccc3)c1)OCO2`, the inhibition at 150 µM [1] is reported as 0%, the Activity [2] is reported as 100% and the inhibition at 150 µM [3] is reported as 97%. The inhibition at 150 µM [4] was 0%, the Activity [5] was 100% and the inhibition at 150 µM [6] was 42%. It also gave an Activity [7] of 45.6%.

Work on `Cc1cc2c(cc1S(=O)(=O)Oc1cccc(C(=O)N/N=C\c3ccc(N)cc3)c1)OCO2` yielded an inhibition at 150 µM [1] of 2.2%, an Activity [2] of 58.2% and an inhibition at 150 µM [3] of 80%. The inhibition at 150 µM [4] was 0%, the Activity [5] was 100% and the inhibition at 150 µM [6] was 37.5%. It also gave an Activity [7] of 49.2%.

Work on `Cc1cc2c(cc1S(=O)(=O)Oc1cccc(C(=O)N/N=C\c3ccc(/C(N)=N\O)cc3)c1)OCO2` yielded an inhibition at 150 µM [1] of 81%, an Activity [2] of 11.3% and an inhibition at 150 µM [3] of 100%. The inhibition at 150 µM [4] was 36%, the Activity [5] was 58.7% and the inhibition at 150 µM [6] was 100%. For the same compound, the Activity [7] was 0%.

Compound `CC(=O)Oc1ccccc1C(=O)O` [ASPIRIN] has an inhibition at 150 µM [1] of 82.7%, an Activity [2] of 10.3% and an inhibition at 150 µM [3] of 71.6%. For the same compound, the inhibition at 150 µM [4] was 7.9%, the Activity [5] was 74.8% and the inhibition at 150 µM [6] was 77.7%. For the same compound, the Activity [7] was 17.5%.
